Assay: Toxicity liver stage against HepG2, at 10uM
Format: cell-based
Design: test concentration 10 uM, cell line HepG2-A16-CD81EGFP
Conditions: human, HepG2-A16-CD81EGFP cells; read-out: INHIBITION
Procedure, shortened: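 Uninfected HepG2-A16-CD81EGFP cells, 3 × 10^3 per well, 1536-well, plated on prespotted compound at 10 μM final, parasite-free screening media added to match infected plates; puromycin 10 μM positive, DMSO 0.5% negative; run in parallel with 48 h PbLuc assay at 37 °C, 5% CO2; viability by CellTiter-Glo luminescence, normalized to controls.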

| SMILES | cytotoxicity at 10 µM |
| --- | --- |
| Clc1ccccc1CNC(Cn1cncn1)c1ccccc1 (stereo unspecified) | -2.88% |
| CCc1noc(CSc2n[nH]c(-c3ccccn3)n2)n1 | 5.49% |
| CC1CCN(c2ccc(C(=O)N3CCCC3c3nncn3C)cn2)CC1 (stereo unspecified) | -1.88% |
| NC(=O)CCSc1n[nH]c(-c2ccc3c(c2)CCC3)n1 | -0.302% |
| Cn1nnc2c1CCN(Cc1ccoc1)C2COCc1ccccc1 (stereo unspecified) | -138% |
| CS(=O)(=O)NC1CCCN(Cc2ccccn2)C1 (stereo unspecified) | 4.74% |
| FC(F)(F)c1cc(NCCCn2cccn2)nc(-c2cccnc2)n1 | 8.06% |
| O=C(c1ccoc1)N1CC[C@H]2C[C@@H](c3ccncn3)O[C@@H]2C1 | -76.1% |
| CC(C)c1ccc2c(c1)C1(CC(=O)Nc3[nH]ncc31)C(=O)N2C (stereo unspecified) | -0.582% |
| CC(=O)N1CCCN(C(=O)c2cnc3n[nH]c(C)c3c2)CC1 | -5.85% |
| Cc1cc(NC(C)C(=O)NCC(F)(F)F)nc(-c2ccncc2)n1 (stereo unspecified) | 4.96% |
| CCCc1cc(C(=O)N2CCC3(CC2)CN(CCN(C)C)C(=O)O3)no1 | 14.1% |
| CN(C(=O)CCOc1ccccc1)C1CCN(CC2CCOC2)CC1 (stereo unspecified) | -7.7% |
| CCOCC1CN(C(=O)CS(C)(=O)=O)Cc2cnn(C)c21 (stereo unspecified) | -6.63% |
| CCc1ncc(C(=O)NC(C)(C)C(=O)OC)s1 | 5.01% |
| CC(=O)N1CCC1c1cc(N2CCNC(=O)C2)nc(C)n1 (stereo unspecified) | -1.62% |
| Cc1nn(C)c(C)c1C(=O)NCc1cccnc1OC1CCCC1 | -0.171% |
| CC(C)[C@H](N)CC(=O)Nc1nc(-c2cnc(N3CCOCC3)nc2)cs1 | -9.8% |
| CC(C)C(C)N(C)Cc1nnc(-c2ccc(Br)s2)o1 (stereo unspecified) | -1.65% |
| Cc1cccc2c1nc1n2[C@@H](CNC(=O)C2CCOCC2)COC1 | -1.47% |
| COC(=O)CCSc1nncn1-c1ccc(OC)nc1 | -2.09% |
| CCOc1cc(C(=O)N(C)C)ccc1NC(=O)C(C)c1ccsc1 (stereo unspecified) | 5.61% |
| CN1CCCN(C(=O)c2ccn3ccnc3c2)CC1 | -2.38% |

| SMILES | cytotoxicity at 10 µM |
| --- | --- |
| Cc1ccnc(C2CCN(S(=O)(=O)c3cn(C)cn3)CC2)n1 | 3.24% |
| c1cc(CNCC2Cn3nncc3CO2)ccn1 (stereo unspecified) | 6.62% |
| O=C(C1CCCCC1)N1CCCC([C@@H]2C[C@H](C(F)F)n3ncnc3N2)C1 (stereo partly specified) | 1.4% |
| O=C(O)C1CCCN1c1nc(C2CC2)cc(C(F)(F)F)n1 (stereo unspecified) | 7.55% |
| Cc1nc(C2CCCN2C(=O)c2ccccc2)ncc1C(N)=O (stereo unspecified) | -1.47% |
| c1cc(CN2CCCC2)ccc1CNc1cncc2nnnn12 | 3.99% |
| COCC(=O)NC(C)Cc1cccc(Cl)c1 (stereo unspecified) | -8.72% |
| CN(C)C(=O)N1C[C@@H]2COC[C@]2(c2nnc(C3CC3)o2)C1 | -4.05% |
| CC(=O)Nc1nc(C(=O)N2CCCC(n3cncn3)C2)cs1 (stereo unspecified) | -2.02% |
| Cc1cnn(CC2CN(C=C3NN=C(c4occc4C)O3)CCO2)c1 (stereo unspecified) | -2.9% |
| CCN1CCCC(CNC(=O)CCc2ccc(OC)c(F)c2)C1 (stereo unspecified) | -3.42% |
| CCCn1c(O)nnc1SCC1OCCc2ccccc21 (stereo unspecified) | 4.32% |
| CCOc1ccc(-n2nnc(C(=O)O)c2-c2ccncc2)cc1 | -4.14% |
| CSc1cccc(CNC(=O)[C@H]2CNC[C@@H](C(=O)N3CCOCC3)C2)c1 | -6.91% |
| O=C(N1CCC(OCc2ccccn2)CC1)C1(c2ccc(F)cc2)CC1 | 0.178% |
| CCC[C@H]1CN(C2CCOCC2)C[C@@H]1NC(=O)CCc1cnccn1 | 3.12% |
| CC(C)c1noc(CCC(=O)NCC2CCC(C(N)=O)CC2)n1 (stereo unspecified) | -31.6% |
| CNCc1cn(CC2CCN(Cc3cccs3)CC2)nn1 | -4.47% |
| N#Cc1c(F)cccc1Nc1cnn(CC(O)CN2CCOCC2)c1 (stereo unspecified) | -1.47% |
| CO[C@H]1CN(C(=O)c2cn3cc(C)ccc3n2)CC[C@@]12CCCO2 | 3.6% |
| O=C(CN1CCC(N2CCNC2=O)CC1)NCC(F)(F)F | -3.35% |
| Cc1cc(CNC(=O)N2CCOC(c3ccccc3Cl)C2)no1 (stereo unspecified) | 0.658% |
| CCC1CCCN(Cc2nc(N)c3ccccc3n2)C1 (stereo unspecified) | -11.2% |

From ChEMBL document CHEMBL4513216, “Probing the Open Global Health Chemical Diversity Library for Multistage-Active Starting Points for Next-Generation Antimalarials” (ACS Infect Dis, 2020)
